{"data": "Results from different studies", "target": "5-hydroxytryptamine receptor 1A (HTR1A, Homo sapiens, UniProt P08908)", "Sequence (P08908 1-422, as in one of the studies)": "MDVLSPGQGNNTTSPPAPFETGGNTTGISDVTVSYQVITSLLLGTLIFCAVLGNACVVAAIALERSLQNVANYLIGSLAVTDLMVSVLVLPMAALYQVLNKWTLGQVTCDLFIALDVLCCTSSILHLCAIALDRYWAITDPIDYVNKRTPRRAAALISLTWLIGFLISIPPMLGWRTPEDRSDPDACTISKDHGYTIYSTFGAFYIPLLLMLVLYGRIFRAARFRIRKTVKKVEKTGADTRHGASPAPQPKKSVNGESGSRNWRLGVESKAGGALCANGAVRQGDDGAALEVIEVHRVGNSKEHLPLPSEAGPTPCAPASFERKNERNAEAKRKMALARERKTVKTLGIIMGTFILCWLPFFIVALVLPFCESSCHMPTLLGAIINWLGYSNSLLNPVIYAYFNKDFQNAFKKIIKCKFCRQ", "note": "Protocols differ between the studies behind these lines."}
{"observed": "ligand displacement", "method": "radioligand", "concentration": "10 µM", "measurement": "inhibition", "result": "22%", "SMILES": "CCN(CC)c1ccc(C2Nc3ccc(C(=O)c4ccccc4)cc3NC3=C2C(=O)CC(C)(C)C3)cc1 (stereo not shown)"}
{"observed": "ligand displacement", "method": "radioligand", "concentration": "10 µM", "measurement": "inhibition", "result": "23.8%", "SMILES": "COc1cc(NC(C)=O)c(Cl)cc1C(=O)Nc1nccs1"}
{"observed": "ligand displacement", "method": "radioligand", "concentration": "10 µM", "measurement": "inhibition", "result": "0%", "SMILES": "CCN(Cc1ccccc1C(F)(F)F)C(=O)C1CCN(S(=O)(=O)c2ccc3[nH]ncc3c2)CC1"}
{"observed": "ligand displacement", "method": "radioligand", "concentration": "10 µM", "measurement": "inhibition", "result": "8.55%", "SMILES": "CC1=C(C#N)C(c2ccc3c(c2)c(NC(=O)c2ccccc2C)nn3C)C(C#N)=C(C)N1"}
{"observed": "ligand displacement", "method": "radioligand", "concentration": "10 µM", "measurement": "inhibition", "result": "4%", "SMILES": "O=C(Nc1ccc(S(=O)(=O)N2CCC(Cl)CC2)cc1)c1ccc([N+](=O)[O-])o1"}
{"observed": "ligand displacement", "method": "radioligand", "concentration": "10 µM", "measurement": "inhibition", "result": "20%", "SMILES": "O=C1N=C(N2CCCCN2)S/C1=C\\c1ccc(F)cc1O"}
{"observed": "ligand displacement", "method": "radioligand", "concentration": "10 µM", "measurement": "inhibition", "result": "15.5%", "SMILES": "CN([C@@H]1CCc2c(CC(=O)O)c3ccccc3n2C1)S(=O)(=O)c1ccc(F)cc1"}
{"observed": "ligand displacement", "concentration": "10 µM", "measurement": "inhibition", "result": "-8.04%", "SMILES": "N#Cc1cc(Cn2c(N3CCCC3)nc3ccccc32)ccc1F"}
{"observed": "ligand displacement", "method": "radioligand", "concentration": "10 µM", "measurement": "inhibition", "result": "< 50%", "SMILES": "COc1cc2c3c(c1OC)-c1cc4c(cc1CC3N(C)CC2c1ccccc1)OCO4 (stereo not shown)"}
{"observed": "cAMP", "action": "agonist", "method": "luciferase", "measurement": "Emax", "result": "4.4%", "SMILES": "O=C(CCCN1CCCN(c2ccc(Cl)cc2)CC1)c1ccc(F)cc1"}
{"observed": "ligand displacement", "method": "radioligand", "concentration": "10 µM", "measurement": "inhibition", "result": "37.9%", "SMILES": "c1ccc(N2CCN(Cc3nc4ccccc4[nH]3)CC2)nc1"}
{"observed": "ligand displacement", "method": "radioligand", "concentration": "10 µM", "measurement": "inhibition", "result": "-13.5%", "SMILES": "CCCCCCOc1c(OC)cc2c3c1-c1cc4c(cc1CC3N(C)CC2c1ccccc1)OCO4 (stereo not shown)"}
{"observed": "ligand displacement", "concentration": "1 µM", "measurement": "inhibition", "result": "18.5%", "SMILES": "COc1ccc(-n2nc(OCCCN3CCCCC3)ccc2=O)cc1"}
{"observed": "ligand displacement", "concentration": "10 µM", "measurement": "inhibition", "result": "0.33%", "SMILES": "CCCNc1nc2ccccc2n1Cc1ccc(Cl)cc1"}
{"observed": "ligand displacement", "method": "radioligand", "concentration": "10 µM", "measurement": "inhibition", "result": "31.5%", "SMILES": "Oc1cccc(Nc2nc(-c3ccc(F)cc3F)cs2)c1"}
{"observed": "ligand displacement", "concentration": "1 µM", "measurement": "inhibition", "result": "20.6%", "SMILES": "CN1CCN(CCCOc2ccc(=O)n(-c3ccc(Cl)c(Cl)c3)n2)CC1"}
